The nature of data set [1]: Quantification of bivalirudin concentration in plasma of PCI patients. It is filed as in vivo. Conditions: both, human, iv, Residual plasma drug levels two hours after discontinuation of infusion, 2 h POST, LC/MS/MS. In short, it runs like this:
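Test compound given to 22 PCI patients as an IV bolus followed by continuous infusion. Plasma sampled at baseline, about 5 min post-bolus, 30 min into infusion (or at PCI end if earlier), and 5 min, 15 min and 2 h after infusion stopped. Levels measured by LC/MS/MS with a […] detection threshold. Data given as mean ± SD.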

For data set [2] the following is noted: PCI patients; bolus of 1.0 mg/kg followed by infusion of 2.5 mg/kg/h; cited from earlier work.

Turning to `CC[C@H](C)[C@H](NC(=O)[C@H](CCC(=O)O)NC(=O)[C@H](CCC(=O)O)NC(=O)[C@H](Cc1ccccc1)NC(=O)[C@H](CC(=O)O)NC(=O)CNC(=O)[C@H](CC(N)=O)NC(=O)CNC(=O)CNC(=O)CNC(=O)CNC(=O)[C@@H]1CCCN1C(=O)[C@H](CCCNC(=N)N)NC(=O)[C@@H]1CCCN1C(=O)[C@H](N)Cc1ccccc1)C(=O)N1CCC[C@H]1C(=O)N[C@@H](CCC(=O)O)C(=O)N[C@@H](CCC(=O)O)C(=O)N[C@@H](Cc1ccc(O)cc1)C(=O)N[C@@H](CC(C)C)C(=O)O` [bivalirudin], the level at time molar in data set [1] is 200 nM. In data set [2], the “Mean steady-state bivalirudin plasma levels, original dosage” value was 5.6 µM and the “Terminal half-life, original dosage” value is listed as 25 min.

(Values after publication PMC3086141 (Circulation. Cardiovascular interventions, 2011).)
